These results are taken from ChEMBL document CHEMBL1144865, “N-aminoimidazole derivatives inhibiting retroviral replication via a yet unidentified mode of action” (J Med Chem, 2003).

Each structure is given as a SMILES string.

In one test the test system is Human immunodeficiency virus 1. In words: Concentration required to inhibit the viral (HIV-1 NL4.3 strain) cytopathic effect by 50% in MT-4 cells. The format is functional, organism-based. Conditions: Human immunodeficiency virus 1, MT4. In a few lines:
(§1)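 Virus-infected MT-4 cells cultured with serial compound dilutions; viability measured 5 days after infection by MTT tetrazolium colorimetric read-out. The value is the concentration protecting 50% of cells from viral cytopathic effect. Averages ± SD from at least two independent experiments. HIV-2 and SIV stocks came from infected MT-4 culture supernatants.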
On the technique in general: Cytopathic effects are the visible damage that an infection or toxin causes in cultured cells.
Turning to `Cc1nc(S)n(Nc2cccc(Cl)c2)c1-c1cccc(Br)c1`, the IC50 (as a rule, the concentration needed to halve the response being measured) was found to be 5.6 µM.

In turn, `CC1N=C(S)N(Nc2cccc(Cl)c2)C1c1cccc(C#N)c1` (stereo not drawn) registered an IC50 of 42 µM.

The molecule `COc1cccc(NN2C(S)=NC(C)C2c2ccccc2)c1` (stereo not drawn) showed an IC50 of 9.79 µM.

With `CC1N=C(S)N(Nc2cccc(Br)c2)C1c1ccccc1` (stereo not drawn), the IC50 came to 4.52 µM.

With `Cc1nc(S)n(Nc2cccc3ccccc23)c1-c1ccccc1`, the IC50 is 6.58 µM.

Molecule `CC1N=C(S)N(Nc2cccc([N+](=O)[O-])c2)C1c1ccccc1` (stereo not drawn) yielded an IC50 of 11.2 µM.

`COc1ccc(-c2c(C)nc(S)n2Nc2cccc(Cl)c2)cc1`: the IC50 is greater than 38.7 µM.

Turning to `Cc1nc(S)n(Nc2cccc(Cl)c2)c1-c1ccc(Cl)cc1`, the IC50 was greater than 40.8 µM.

Another test relates to Human immunodeficiency virus 1. Kind of test: Concentration required to inhibit the viral (HIV-1 NNRTI resistant strain) cytopathic effect by 50% in MT-4 cells. Conditions: Human immunodeficiency virus 1, MT4. The format is functional, organism-based. Put shortly: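 MT-4 cells infected with HIV-1(III_B)-derived strain S0561945 (K103N + Y181C RT mutations, NNRTI-resistant). Cultured with varying compound concentrations; viability read on day 5 post-infection by MTT tetrazolium colorimetry. Value is the concentration giving 50% protection against virus-induced cytopathic effect. Cytotoxicity measured in parallel on mock-infected cells at day 5. Averages ± SD from at least two independent experiments.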
In turn, `Cc1nc(S)n(Nc2cccc(Cl)c2)c1-c1cccc(Br)c1` came in with an IC50 of 3 µM. This lies in the single-digit micromolar range.

Turning to `CC1N=C(S)N(Nc2cccc(Cl)c2)C1c1cccc(C#N)c1` (stereo not drawn), the IC50 is greater than 99.4 µM.

With `COc1cccc(NN2C(S)=NC(C)C2c2ccccc2)c1` (stereo not drawn), the IC50 is greater than 38 µM.

Molecule `CC1N=C(S)N(Nc2cccc(Br)c2)C1c1ccccc1` (stereo not drawn) registered an IC50 of 5.77 µM. In other words, the single-digit micromolar range.

With `Cc1nc(S)n(Nc2cccc3ccccc23)c1-c1ccccc1`, inhibition was half-maximal at 11.9 µM (IC50).

`CC1N=C(S)N(Nc2cccc([N+](=O)[O-])c2)C1c1ccccc1` (stereo not drawn) showed an IC50 of 42.2 µM.

In turn, `COc1ccc(-c2c(C)nc(S)n2Nc2cccc(Cl)c2)cc1` had an IC50 greater than 38.7 µM.

The molecule `Cc1nc(S)n(Nc2cccc(Cl)c2)c1-c1ccc(Cl)cc1` came in with an IC50 greater than 40.8 µM.

The subject of another test is Human immunodeficiency virus 2. In words: Concentration required to inhibit the viral (HIV-2 ROD) cytopathic effect by 50% in MT-4 cells. The format is functional, organism-based, MT4. Conditions: Human immunodeficiency virus 2, MT4. Put shortly: as §1
The molecule `Cc1nc(S)n(Nc2cccc(Cl)c2)c1-c1cccc(Br)c1` displayed an IC50 of 10.5 µM. In other words, the double-digit micromolar range.

Turning to `CC1N=C(S)N(Nc2cccc(Cl)c2)C1c1cccc(C#N)c1` (stereo not drawn), the half-maximal inhibitory concentration (IC50) was greater than 99.4 µM.

`COc1cccc(NN2C(S)=NC(C)C2c2ccccc2)c1` (stereo not drawn) yielded an IC50 greater than 38 µM.

`CC1N=C(S)N(Nc2cccc(Br)c2)C1c1ccccc1` (stereo not drawn) returned an IC50 greater than 44.2 µM.

As for `Cc1nc(S)n(Nc2cccc3ccccc23)c1-c1ccccc1`, the IC50 worked out at 5.1 µM.

`CC1N=C(S)N(Nc2cccc([N+](=O)[O-])c2)C1c1ccccc1` (stereo not drawn) displayed an IC50 greater than 48.3 µM.

The molecule `COc1ccc(-c2c(C)nc(S)n2Nc2cccc(Cl)c2)cc1` returned an IC50 greater than 38.7 µM.

As to `Cc1nc(S)n(Nc2cccc(Cl)c2)c1-c1ccc(Cl)cc1`, the IC50 was greater than 40.8 µM.

The next test relates to Simian immunodeficiency virus. In words: Concentration required to inhibit the viral (SIV mac251) cytopathic effect by 50% in MT-4 cells. The format is functional, organism-based, MT4. Conditions: Simian immunodeficiency virus, mac251, MT4. Put shortly:
as §1
Turning to `Cc1nc(S)n(Nc2cccc(Cl)c2)c1-c1cccc(Br)c1`, the IC50 came out at 1.75 µM.

Take `CC1N=C(S)N(Nc2cccc(Cl)c2)C1c1cccc(C#N)c1` (stereo not drawn): the IC50 was greater than 99.4 µM.

`COc1cccc(NN2C(S)=NC(C)C2c2ccccc2)c1` (stereo not drawn): the IC50 is greater than 38 µM.

In the case of `CC1N=C(S)N(Nc2cccc(Br)c2)C1c1ccccc1` (stereo not drawn), half-maximal inhibition (IC50) required 2.72 µM.

Regarding `Cc1nc(S)n(Nc2cccc3ccccc23)c1-c1ccccc1`, the 50% inhibitory concentration (IC50) was 4.68 µM.

Turning to `CC1N=C(S)N(Nc2cccc([N+](=O)[O-])c2)C1c1ccccc1` (stereo not drawn), the IC50 worked out at 7.54 µM.

As for `COc1ccc(-c2c(C)nc(S)n2Nc2cccc(Cl)c2)cc1`, the IC50 was found to be 10.1 µM.

In turn, `Cc1nc(S)n(Nc2cccc(Cl)c2)c1-c1ccc(Cl)cc1` had an IC50 of 7.71 µM. The IC50 values of the last two molecules are within 1.5-fold of each other.

The test system of a further test is Human immunodeficiency virus 1. In words: Concentration required to inhibit the viral (HIV-1 IIIB strain) cytopathic effect by 50% in MT-4 cells. The format is functional, organism-based. To be noted: Human immunodeficiency virus 1, MT4. Put shortly:
as §1
In turn, `Cc1nc(S)n(Nc2cccc(Cl)c2)c1-c1cccc(Br)c1` displayed an IC50 of 8.54 µM.

In turn, `CC1N=C(S)N(Nc2cccc(Cl)c2)C1c1cccc(C#N)c1` (stereo not drawn) had an IC50 of no less than 99.4 µM.

In turn, `COc1cccc(NN2C(S)=NC(C)C2c2ccccc2)c1` (stereo not drawn) yielded an IC50 of 4.78 µM.

Molecule `CC1N=C(S)N(Nc2cccc(Br)c2)C1c1ccccc1` (stereo not drawn) displayed an IC50 of 9.96 µM. This IC50 is about 2.1-fold higher than that of the molecule before.

Turning to `Cc1nc(S)n(Nc2cccc3ccccc23)c1-c1ccccc1`, the IC50 stood at 5.55 µM.

The molecule `CC1N=C(S)N(Nc2cccc([N+](=O)[O-])c2)C1c1ccccc1` (stereo not drawn) came in with an IC50 of 7.29 µM. This IC50 and that of the molecule before are within 1.5-fold of each other.

Take `COc1ccc(-c2c(C)nc(S)n2Nc2cccc(Cl)c2)cc1`: the IC50 is greater than 38.7 µM.

With `Cc1nc(S)n(Nc2cccc(Cl)c2)c1-c1ccc(Cl)cc1`, the IC50 is greater than 40.8 µM.

A further test concerns MT4. Kind of test: Concentration that reduced the MT-4 cell viability by 50%. It is filed as functional, Homo sapiens. To be noted: Homo sapiens, MT4. In a few lines: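 Mock-infected MT-4 cells, run in parallel with the antiviral assay, were exposed to compound. Viability on day 5 was read by MTT colorimetry. The value is the concentration lowering viability by 50%. Averages ± SD from at least two independent experiments.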
For the molecule `Cc1nc(S)n(Nc2cccc(Cl)c2)c1-c1cccc(Br)c1`, the midpoint of cytotoxicity, the CC50, lay at 44 µM.

On to `CC1N=C(S)N(Nc2cccc(Cl)c2)C1c1cccc(C#N)c1` (stereo not drawn), for which half-maximal cytotoxicity (CC50) was put at 99.4 µM.

Turning to `COc1cccc(NN2C(S)=NC(C)C2c2ccccc2)c1` (stereo not drawn), the CC50 (usually the concentration that lowers cell viability or growth by half) is 38 µM.

The molecule `CC1N=C(S)N(Nc2cccc(Br)c2)C1c1ccccc1` (stereo not drawn) gave a CC50 of 44.2 µM. This CC50 and that of the molecule before are within 1.5-fold of each other.

`Cc1nc(S)n(Nc2cccc3ccccc23)c1-c1ccccc1` had a CC50 of 32 µM.

For `CC1N=C(S)N(Nc2cccc([N+](=O)[O-])c2)C1c1ccccc1` (stereo not drawn), the CC50 was 48.3 µM.

As to `COc1ccc(-c2c(C)nc(S)n2Nc2cccc(Cl)c2)cc1`, the CC50 turned out to be 38.7 µM.

In the case of `Cc1nc(S)n(Nc2cccc(Cl)c2)c1-c1ccc(Cl)cc1`, the CC50 came out at 40.8 µM.
